pIC50: −log10 of the molar value.
Assays:
[1] = Cytotoxicity against human SH-SY5Y cells assessed as cell viability after 24 hrs by MTT assay; format: functional, cell-based
In short: (§1)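 Cells grown to about 50−70% confluence at 37 °C, 5% CO2, then exposed to compounds 24 h (DMSO vehicle control, cisplatin positive control). MTT (5 mg/mL stock) added for 4 h, formazan dissolved in DMSO, absorbance read at 570 nm. IC50 derived from percent viability; at least three independent experiments, mean ± SD.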

[2] = Cytotoxicity against human SKOV3 cells assessed as cell viability after 24 hrs by MTT assay; format: functional, cell-based; settings: SK-OV-3, 24 h; in short: as §1
[3] = Cytotoxicity against human PC3 cells assessed as cell viability after 24 hrs by MTT assay; format: functional, cell-based; settings: PC-3, 24 h; in short: as §1
LNCaP = test: Cytotoxicity against human LNCAP cells assessed as cell viability after 24 hrs by MTT assay; format: functional, cell-based; in short: as §1
NCI-H1299 = test: Cytotoxicity against human NCI-H1299 cells assessed as cell viability after 24 hrs by MTT assay; format: functional, cell-based; settings: NCI-H1299, 24 h; in short: as §1
DU-145 = test: Cytotoxicity against human DU145 cells assessed as cell viability after 24 hrs by MTT assay; format: functional, cell-based; settings: DU-145, 24 h; in short: as §1
[4] = Cytotoxicity against human Saos2 cells assessed as cell viability after 24 hrs by MTT assay; format: functional, cell-based; settings: SAOS-2, 24 h; in short: as §1
MDA-MB-231 = test: Cytotoxicity against human MDA-MB-231 cells assessed as cell viability after 24 hrs by MTT assay; format: functional, cell-based; settings: MDA-MB-231, 24 h; in short: as §1
[5] = Cytotoxicity against human T24 cells assessed as cell viability after 24 hrs by MTT assay; format: functional, cell-based; settings: T-24, 24 h; in short: as §1
K562 = test: Cytotoxicity against human K562 cells assessed as cell viability after 24 hrs by MTT assay; format: functional, cell-based; settings: K562, 24 h; in short: as §1
[6] = Cytotoxicity against human HL60 cells assessed as cell viability after 24 hrs by MTT assay; format: functional, cell-based; settings: HL-60, 24 h; in short: as §1
[7] = Cytotoxicity against human A172 cells assessed as cell viability after 24 hrs by MTT assay; format: functional, cell-based; settings: A 172, 24 h; in short: as §1
[8] = Cytotoxicity against human RWPE1 cells assessed as cell viability after 24 hrs by MTT assay; format: cell-based; settings: RWPE-1, 24 h; in short: as §1
LoVo = test: Cytotoxicity against human LoVo cells assessed as cell viability after 24 hrs by MTT assay; format: functional, cell-based; in short: as §1

Measured: pIC50

C=C1C[C@@]23CC[C@H]4[C@@](C)(CCC[C@]4(C)C(=O)O)[C@@H]2CC[C@@H]1C3
< 4.30: [1] | [2] | [3] | LNCaP | NCI-H1299 | DU-145 | [4] | MDA-MB-231 | [5] | K562 | [6] | [7] | [8] | LoVo

C=C1[C@@H]2CC(=O)[C@H]3[C@]4(C)CCCC(C)(C)[C@H]4CC[C@]3(C2)[C@@H]1O
< 4.30: [1] | [2] | [3] | LNCaP | NCI-H1299 | DU-145 | [4] | MDA-MB-231 | [5] | K562 | [6] | [7] | [8] | LoVo

C[C@H]1C(=O)[C@@]23CC[C@@H]4C(C)(C)CCC[C@@]4(C)[C@@H]2[C@@H](O)C[C@@H]1C3
< 4.30: [1] | [2] | [3] | LNCaP | NCI-H1299 | DU-145 | [4] | MDA-MB-231 | [5] | K562 | [6] | [7] | [8] | LoVo

C=C1[C@@H]2C[C@H](O)[C@H]3[C@]4(C)CCCC(C)(C)[C@H]4CC[C@]3(C2)[C@@H]1O
< 4.30: [1] | [2] | [3] | LNCaP | NCI-H1299 | DU-145 | [4] | MDA-MB-231 | [5] | K562 | [6] | [7] | [8] | LoVo

C=C1C[C@]23C[C@H]1CC[C@H]2[C@@]1(C)[C@H](C[C@H]3O)C(C)(C)CC[C@@H]1O
< 4.30: [1] | [2] | [3] | LNCaP | NCI-H1299 | DU-145 | [4] | MDA-MB-231 | [5] | K562 | [6] | [7] | [8] | LoVo

C=C1C(=O)[C@@]23CC[C@@H]4C(C)(C)CCC[C@@]4(C)[C@@H]2[C@@H](O)C[C@@H]1C3
5.32: MDA-MB-231
5.59: NCI-H1299
5.60: LNCaP
5.77: [2]
5.49: [7]
6.05: [6]
5.68: [5]
5.85: [4] | LoVo
6.15: [1]
5.35: DU-145
5.72: [3]
5.28: [8]
5.82: K562

C=C1[C@@H]2CC[C@@H]3[C@@](CC[C@@H]4C(C)(C)CC[C@H](O)[C@]43C)(C2)[C@@H]1O
< 4.30: [1] | [2] | [3] | LNCaP | NCI-H1299 | DU-145 | [4] | MDA-MB-231 | [5] | K562 | [6] | [7] | [8] | LoVo

C=C1C[C@]23C[C@H]1CC[C@H]2[C@]1(C)CCCC(C)(C)[C@H]1C[C@H]3O
< 4.30: [1] | [2] | [3] | LNCaP | NCI-H1299 | DU-145 | [4] | MDA-MB-231 | [5] | K562 | [6] | [7] | [8] | LoVo

C=C1[C@@H]2CC(=O)[C@H]3[C@]4(C)CCCC(C)(C)[C@H]4C[C@@H](O)[C@]3(C2)[C@@H]1O
< 4.30: [1] | [2] | [3] | LNCaP | NCI-H1299 | DU-145 | [4] | MDA-MB-231 | [5] | K562 | [6] | [7] | [8] | LoVo

C=C1[C@@H]2CC[C@H]3[C@]4(C)CCCC(C)(C)[C@H]4CC[C@]3(C2)[C@@H]1O
< 4.30: [1] | [2] | [3] | LNCaP | NCI-H1299 | DU-145 | [4] | MDA-MB-231 | [5] | K562 | [6] | [7] | [8] | LoVo

C=C1C[C@]23C[C@H]1CC[C@H]2[C@@]1(C)[C@H](C[C@H]3OC(C)=O)C(C)(C)CC[C@@H]1O
< 4.30: [1] | [2] | [3] | LNCaP | NCI-H1299 | DU-145 | [4] | MDA-MB-231 | [5] | K562 | [6] | [7] | [8] | LoVo

C=C1[C@@H]2CC[C@H]3[C@]4(C)CCC[C@](C)(C(=O)O)[C@H]4CC[C@]3(C2)[C@@H]1OC(C)=O
< 4.30: [1] | [2] | [3] | LNCaP | NCI-H1299 | DU-145 | [4] | MDA-MB-231 | [5] | K562 | [6] | [7] | [8] | LoVo

C[C@@H]1C(=O)[C@H]2C[C@]1(O)CC1=C2[C@]2(C)CCCC(C)(C)[C@H]2CC1
< 4.30: [1] | [2] | [3] | LNCaP | NCI-H1299 | DU-145 | [4] | MDA-MB-231 | [5] | K562 | [6] | [7] | [8] | LoVo

C=C1[C@@H]2CC[C@@H]3[C@@](CC[C@@H]4C(C)(C)CC[C@H](O)[C@]43C)(C2)[C@H]1O
< 4.30: [1] | [2] | [3] | LNCaP | NCI-H1299 | DU-145 | [4] | MDA-MB-231 | [5] | K562 | [6] | [7] | [8] | LoVo

C=C1C(=O)[C@@]23CC[C@@H]4[C@@](C)(CO)CCC[C@@]4(C)C2=CC[C@]1(O)C3
4.93: [8]
4.94: LNCaP
4.97: NCI-H1299
5.11: [4]
5.26: [3]
5.36: [1] | [7]
4.91: MDA-MB-231
5.43: [6]
5.05: LoVo
4.99: K562
5.07: [2]
4.98: [5]
5.20: DU-145

C[C@@H]1C(=O)[C@@]23CC[C@@H]4[C@@](C)(CO)CCC[C@@]4(C)C2=CC[C@]1(O)C3
< 4.30: [1] | [2] | [3] | LNCaP | NCI-H1299 | DU-145 | [4] | MDA-MB-231 | [5] | K562 | [6] | [7] | [8] | LoVo

C[C@@H]1C(=O)[C@H]2C[C@]1(O)CC1=C2[C@]2(C)CCC[C@@](C)(CO)[C@H]2CC1
< 4.30: [1] | [2] | [3] | LNCaP | NCI-H1299 | DU-145 | [4] | MDA-MB-231 | [5] | K562 | [6] | [7] | [8] | LoVo

C[C@@H]1C(=O)[C@@]23CC[C@@H]4C(C)(C)[C@H](O)CC[C@@]4(C)[C@@H]2[C@@H](O)C[C@@H]1C3
< 4.30: [1] | [2] | [3] | LNCaP | NCI-H1299 | DU-145 | [4] | MDA-MB-231 | [5] | K562 | [6] | [7] | [8] | LoVo

C=C1C(=O)[C@@]23CC[C@@H]4C(C)(C)CCC[C@@]4(C)C2=CC[C@]1(O)C3
5.72: K562
6.00: [6]
5.26: DU-145
5.74: [2] | LoVo
5.38: MDA-MB-231
5.62: NCI-H1299
5.42: [7]
5.21: [8]
5.49: [3] | LNCaP
5.77: [5]
5.89: [4]
5.92: [1]
